Test results reported in ChEMBL document CHEMBL3856208, “Lupane and 18α-oleanane derivatives substituted in the position 2, their cytotoxicity and influence on cancer cells” (Eur J Med Chem, 2016).

How the values were obtained:
CCRF-CEM [1] = test: Inhibition of RNA synthesis in human CCRF-CEM cells assessed as decrease in BrU incorporation by measuring synthesized RNA levels at 4.6 uM after 24 hrs by propidium iodide staining-based flow cytometric method (reference value: 43.37%); assay type: functional; design: scale not given: the % may be the effect or the level left
[2] = Cytotoxicity against human CCRF-CEM cells after 72 hrs by MTS assay; assay type: functional, cell-based
Summary of the method: (§1)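 Cells seeded at 25000–35000 cells/mL, compounds from DMSO dosed at time zero as four-fold dilutions. Exposure 72 h at 37 °C, 5% CO2, with MTS added for 1–4 h and OD read at 490 nm. Survival expressed as % of mean control OD, with IC50 from dose-response curves. Run as technical duplicates in at least three biological replicates.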

[3] = Cytotoxicity against human CEM/DNR cells after 72 hrs by MTS assay; assay type: functional, cell-based; summary of the method: as §1
[4] = Cytotoxicity against human K562 cells after 72 hrs by MTS assay; assay type: functional, cell-based; conditions: K562, 72 h; summary of the method: as §1
[5] = Cytotoxicity against human K562-TAX cells after 72 hrs by MTS assay; assay type: functional, cell-based; summary of the method: as §1
[6] = Cytotoxicity against human A549 cells after 72 hrs by MTS assay; assay type: functional, cell-based; conditions: A549, 72 h; summary of the method: as §1
[7] = Cytotoxicity against human HCT116 cells after 72 hrs by MTS assay; assay type: functional, cell-based; conditions: HCT-116, 72 h; summary of the method: as §1
[8] = Cytotoxicity against p53 deficient human HCT116 cells after 72 hrs by MTS assay; assay type: functional, cell-based; conditions: HCT-116, 72 h; summary of the method: as §1
[9] = Cytotoxicity against human U2OS cells after 72 hrs by MTS assay; assay type: functional, cell-based; summary of the method: as §1
[10] = Cytotoxicity against human BJ cells after 72 hrs by MTS assay; assay type: toxicity, cell-based; summary of the method: as §1
[11] = Cytotoxicity against human MRC5 cells after 72 hrs by MTS assay; assay type: toxicity, cell-based; summary of the method: as §1
[12] = Therapeutic index, ratio of IC50 for human BJ cells to IC50 for human CCRF-CEM cells; assay type: cell-based; conditions: BJ cells versus CCRF-CEM cells, read-out: Ratio IC50
[13] = Therapeutic index, ratio of IC50 for human MRC5 cells to IC50 for human CCRF-CEM cells; assay type: cell-based; conditions: MRC5 cells versus CCRF-CEM cells, read-out: Ratio IC50
[14] = Cell cycle arrest in human CCRF-CEM cells assessed as accumulation at sub G1 phase at 4.6 uM after 24 hrs by propidium iodide staining-based flow cytometric method (reference value: 1.8%); assay type: functional
[15] = Cell cycle arrest in human CCRF-CEM cells assessed as accumulation at sub G1 phase at 23 uM after 24 hrs by propidium iodide staining-based flow cytometric method (reference value: 1.8%); assay type: functional
[16] = Cell cycle arrest in human CCRF-CEM cells assessed as accumulation at G0/G1 phase at 4.6 uM after 24 hrs by propidium iodide staining-based flow cytometric method (reference value: 36.41%); assay type: functional
[17] = Cell cycle arrest in human CCRF-CEM cells assessed as accumulation at G0/G1 phase at 23 uM after 24 hrs by propidium iodide staining-based flow cytometric method (reference value: 36.41%); assay type: functional
[18] = Cell cycle arrest in human CCRF-CEM cells assessed as accumulation at S phase at 4.6 uM after 24 hrs by propidium iodide staining-based flow cytometric method (reference value: 50.33%); assay type: functional
[19] = Cell cycle arrest in human CCRF-CEM cells assessed as accumulation at S phase at 23 uM after 24 hrs by propidium iodide staining-based flow cytometric method (reference value: 50.33%); assay type: functional
[20] = Cell cycle arrest in human CCRF-CEM cells assessed as accumulation at G2/M phase at 4.6 uM after 24 hrs by propidium iodide staining-based flow cytometric method (reference value: 13.28%); assay type: functional
[21] = Cell cycle arrest in human CCRF-CEM cells assessed as accumulation at G2/M phase at 23 uM after 24 hrs by propidium iodide staining-based flow cytometric method (reference value: 13.28%); assay type: functional
CCRF-CEM [22] = test: Mitotic arrest in human CCRF-CEM cells assessed as phosphorylation of histone-3 at Ser10 at 4.6 uM after 24 hrs by flow cytometric method (reference value: 1.66%); assay type: functional
CCRF-CEM [23] = test: Inhibition of DNA synthesis in human CCRF-CEM cells assessed as decrease in BrdU incorporation by measuring synthesized DNA levels at 4.6 uM after 24 hrs by propidium iodide staining-based flow cytometric method (reference value: 56.37%); assay type: functional; design: scale not given: the % may be the effect or the level left
Summary of the method: (§2)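 CCRF-CEM cells were cultured and treated as for cell cycle analysis, then pulse-labeled with 10 µM BrDU for 30 min before harvest. Cells were ethanol-fixed, DNA-denatured in 2 M HCl for 30 min at room temperature, and neutralized with 0.1 M borax. Staining used anti-BrDU, then anti-mouse-FITC, then PI (0.1 mg/mL) with RNase A (0.5 mg/mL) for 1 h. Read-out was 488 nm flow cytometry.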

CCRF-CEM [24] = test: Inhibition of DNA synthesis in human CCRF-CEM cells assessed as decrease in BrdU incorporation by measuring synthesized DNA levels at 23 uM after 24 hrs by propidium iodide staining-based flow cytometric method (reference value: 56.37%); assay type: functional; design: scale not given: the % may be the effect or the level left; summary of the method: as §2
CCRF-CEM [25] = test: Inhibition of RNA synthesis in human CCRF-CEM cells assessed as decrease in BrU incorporation by measuring synthesized RNA levels at 23 uM after 24 hrs by propidium iodide staining-based flow cytometric method (reference value: 43.37%); assay type: functional; design: scale not given: the % may be the effect or the level left
CCRF-CEM [26] = test: Mitotic arrest in human CCRF-CEM cells assessed as phosphorylation of histone-3 at Ser10 at 23 uM after 24 hrs by flow cytometric method (reference value: 1.66%)

Compound	IC50 [2] [µM]	IC50 [3] [µM]	IC50 [4] [µM]	IC50 [5] [µM]	IC50 [6] [µM]	IC50 [7] [µM]	IC50 [8] [µM]	IC50 [9] [µM]	IC50 at 72 h [10] [µM]	IC50 at 72 h [11] [µM]	selectivity ratio [12]	selectivity ratio [13]	further results
CC1(C)CC[C@]23CC[C@]4(C)[C@H](CC[C@@H]5[C@@]6(C)CC(N)[C@H](O)C(C)(C)[C@@H]6CC[C@]54C)[C@H]2[C@H]1OC3 (stereo partly drawn)	4.6 to 5	5.9	4.5	3.9	6.2	4.9	4.8	6.2	7.1	6.3	1.4	1.4	Activity (CCRF-CEM [1]): 42.98%; Activity [14]: 2.79%; Activity [15]: 7.1%; Activity [16]: 40.7%; Activity [17]: 28.9%; Activity [18]: 47.8%; Activity [19]: 54.9%; Activity [20]: 11.5%; Activity [21]: 16.2%; Activity (CCRF-CEM [22]): 1.44%; Activity (CCRF-CEM [23]): 53.53%; Activity (CCRF-CEM [24]): 1.88%; Activity (CCRF-CEM [25]): 2.23%; Activity (CCRF-CEM [26]): 0.49%
CC(C)[C@@H]1CC[C@]2(C(=O)O)CC[C@]3(C)[C@H](CC[C@@H]4[C@@]5(C)C=C(NC6=C[C@]7(C)[C@H]8CC[C@@H]9[C@H]%10[C@H](C(C)C)CC[C@]%10(C(=O)O)CC[C@@]9(C)[C@]8(C)CC[C@H]7C(C)(C)C6=O)C(=O)C(C)(C)[C@@H]5CC[C@]43C)[C@@H]12	26.6 to 27	33.9	> 50	20.1	> 50	> 50	> 50	> 50	> 50	> 50	> 1.9	> 1.9	
